This note sets out measurements from ChEMBL document CHEMBL4627265, “Optimization of 8-oxoadenines with toll-like-receptor 7 and 8 activity” (Bioorg Med Chem Lett, 2020).

Type in all cases: cell-based
For test [1], the target named is T1, Toll-like receptor 8 (Homo sapiens) (UniProt Q9NR97).
T1 sequence (whole entry): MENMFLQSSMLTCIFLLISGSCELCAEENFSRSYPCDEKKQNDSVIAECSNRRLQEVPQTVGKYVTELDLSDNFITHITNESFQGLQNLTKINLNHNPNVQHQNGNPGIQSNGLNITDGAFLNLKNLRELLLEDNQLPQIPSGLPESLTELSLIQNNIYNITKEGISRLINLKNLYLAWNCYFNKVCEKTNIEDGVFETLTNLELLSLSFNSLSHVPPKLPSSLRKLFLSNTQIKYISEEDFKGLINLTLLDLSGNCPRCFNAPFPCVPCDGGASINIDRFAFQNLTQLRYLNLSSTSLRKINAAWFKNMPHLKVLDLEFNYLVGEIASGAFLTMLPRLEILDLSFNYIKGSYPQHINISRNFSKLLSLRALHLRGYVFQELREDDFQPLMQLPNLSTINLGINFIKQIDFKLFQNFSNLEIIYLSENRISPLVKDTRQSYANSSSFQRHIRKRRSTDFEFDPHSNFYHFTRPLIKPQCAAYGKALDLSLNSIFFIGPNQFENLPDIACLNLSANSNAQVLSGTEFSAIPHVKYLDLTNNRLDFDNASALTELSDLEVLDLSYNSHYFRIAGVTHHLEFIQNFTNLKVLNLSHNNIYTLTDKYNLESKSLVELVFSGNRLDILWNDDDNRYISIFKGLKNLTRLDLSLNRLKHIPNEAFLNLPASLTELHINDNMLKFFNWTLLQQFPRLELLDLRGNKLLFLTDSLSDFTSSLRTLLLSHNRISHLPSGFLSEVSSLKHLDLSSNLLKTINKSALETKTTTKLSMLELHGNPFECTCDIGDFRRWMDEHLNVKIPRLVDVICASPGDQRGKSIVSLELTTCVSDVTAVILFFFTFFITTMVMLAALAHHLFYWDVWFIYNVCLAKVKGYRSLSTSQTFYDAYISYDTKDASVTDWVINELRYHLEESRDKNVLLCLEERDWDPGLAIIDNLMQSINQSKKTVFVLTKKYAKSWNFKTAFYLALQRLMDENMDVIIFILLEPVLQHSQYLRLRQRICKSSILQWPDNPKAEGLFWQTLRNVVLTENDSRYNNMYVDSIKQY
Nature of the test: Agonist activity at TLR8 in human PBMC assessed as induction of myeloid dendritic cell maturation by measuring increase in MHC-1 level at 0.1 uM after 6 hrs by flow cytometry relative to control. Summed up:
(§1)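 hPBMCs stimulated 6 h at a single 0.1 μM dose; HLA-DR, MHC-I, CD80 and CD86 on mDCs and pDCs measured by flow cytometry, expressed as fold change versus unstimulated cells. Mean ± SD of three independent experiments in three different donors.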

In test [2] the target is T1, Toll-like receptor 8 (Homo sapiens). Put plainly: Agonist activity at TLR8 in human PBMC assessed as induction of myeloid dendritic cell maturation by measuring increase in CD86 level at 0.1 uM after 6 hrs by flow cytometry relative to control. Put shortly: as §1
Test [3] has as its target T2, Toll-like receptor 7 (Homo sapiens) (UniProt Q9NYK1).
T2 sequence (whole entry): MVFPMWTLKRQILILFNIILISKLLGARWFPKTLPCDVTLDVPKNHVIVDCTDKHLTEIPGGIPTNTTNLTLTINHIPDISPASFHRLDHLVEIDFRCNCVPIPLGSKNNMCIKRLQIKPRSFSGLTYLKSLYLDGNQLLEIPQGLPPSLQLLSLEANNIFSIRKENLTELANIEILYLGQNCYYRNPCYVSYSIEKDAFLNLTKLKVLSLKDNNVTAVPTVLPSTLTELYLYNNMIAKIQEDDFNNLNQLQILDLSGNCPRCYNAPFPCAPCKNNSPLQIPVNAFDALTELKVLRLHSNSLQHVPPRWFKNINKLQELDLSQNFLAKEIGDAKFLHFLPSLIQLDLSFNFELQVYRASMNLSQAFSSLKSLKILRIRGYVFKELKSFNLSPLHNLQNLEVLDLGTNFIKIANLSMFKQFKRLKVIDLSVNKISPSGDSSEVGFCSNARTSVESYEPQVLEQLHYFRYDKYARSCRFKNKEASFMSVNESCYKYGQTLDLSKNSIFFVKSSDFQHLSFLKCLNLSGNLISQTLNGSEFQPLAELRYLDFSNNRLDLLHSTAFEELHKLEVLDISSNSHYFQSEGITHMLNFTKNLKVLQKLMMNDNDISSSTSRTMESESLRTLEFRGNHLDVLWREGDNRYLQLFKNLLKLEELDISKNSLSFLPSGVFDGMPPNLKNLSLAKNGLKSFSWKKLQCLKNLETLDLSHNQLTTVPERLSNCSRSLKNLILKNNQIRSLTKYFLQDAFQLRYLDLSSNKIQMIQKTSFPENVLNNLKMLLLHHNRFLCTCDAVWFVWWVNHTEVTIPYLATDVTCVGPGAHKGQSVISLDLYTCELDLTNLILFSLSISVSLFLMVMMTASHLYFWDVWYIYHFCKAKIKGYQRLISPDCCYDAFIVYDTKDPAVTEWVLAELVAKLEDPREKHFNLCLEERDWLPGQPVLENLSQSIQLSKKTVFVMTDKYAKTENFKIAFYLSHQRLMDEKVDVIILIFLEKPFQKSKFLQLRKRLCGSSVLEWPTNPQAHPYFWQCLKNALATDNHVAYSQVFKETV
Nature of the test: Agonist activity at TLR7 in human PBMC assessed as IFNalpha stimulation at 10 uM. Put shortly: (§2)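 IFNα secretion by hPBMCs across a μM dose range; MEC = lowest dose tested inducing cytokine, PC = dose giving highest level, PL = peak level at 10 μM. Data representative of one of three independent donors.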

In test [4] the target is T1, Toll-like receptor 8 (Homo sapiens). Nature of the test: Agonist activity at TLR8 in human PBMC assessed as TNFalpha level. Put shortly:
(§3)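 TNFα secretion by hPBMCs across a μM dose range; MEC = lowest dose tested inducing cytokine, PC = dose giving highest level, PL = peak level at 10 μM. Data representative of one of three independent donors.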

Test [5] addresses TLR7 and TLR8 (Homo sapiens) (UniProt Q9NYK1+Q9NR97). Put plainly: Agonist activity at TLR7/TLR8 in human PBMC assessed as IFN alpha level. Put shortly:
as §2

The target in another test is T3, Toll-like receptor 8 (Homo sapiens, UniProt Q9NR97).
T3 sequence (Q9NR97 whole entry): T1 sequence (whole entry)
Put plainly: Agonist activity at human TLR8 expressed in HEK293 cells assessed as induction of NFKappaB activity after 24 hrs by SEAP reporter gene assay. Summed up: (§4)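 HEK293 cells stably transfected with hTLR7 or hTLR8 plus an NFκB-driven SEAP reporter, treated 24 h with compound over a μM range; SEAP secretion read out. EC50 as mean ± SD of three (TLR7) or four (TLR8) independent experiments.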
On the technique in general: In a reporter assay the amount or activity of a reporter protein is the signal.

The target in test [6] is T1, Toll-like receptor 8 (Homo sapiens). Nature of the test: Agonist activity at TLR8 in human PBMC assessed as induction of myeloid dendritic cell maturation by measuring HLA-DR level at 0.1 uM after 6 hrs by flow cytometry. Put shortly:
as §1

In another test the target is T4, Toll-like receptor 7 (Homo sapiens, UniProt Q9NYK1).
T4 sequence (Q9NYK1 whole entry): T2 sequence (whole entry)
Nature of the test: Agonist activity at human TLR7 expressed in HEK293 cells assessed as induction of NFKappaB activity after 24 hrs by SEAP reporter gene assay. Put shortly:
as §4

Test [7] concerns the target T1, Toll-like receptor 8 (Homo sapiens). Put plainly: Agonist activity at TLR8 in human PBMC assessed as induction of myeloid dendritic cell maturation by measuring increase in CD80 level at 0.1 uM after 6 hrs by flow cytometry relative to control. Put shortly:
as §1

Test [8] shares this target. Nature of the test: Agonist activity at TLR8 in human PBMC assessed as induction of myeloid dendritic cell maturation by measuring CD86 level at 0.1 uM after 6 hrs by flow cytometry. Summed up: as §1
In general terms: Flow cytometry measures light scatter and fluorescence of single cells or particles in a stream.

Test [9] has the same target. Nature of the test: Agonist activity at TLR8 in human PBMC assessed as TNFalpha level at 10 uM. Put shortly: as §3
Test [10] deals with Toll-like receptor 3 (Homo sapiens) (UniProt O15455). Put plainly: Agonist activity at human TLR3 expressed in HEK293 cells by SEAP reporter gene assay.
Sequence of Toll-like receptor 3 (Homo sapiens) (O15455 whole entry): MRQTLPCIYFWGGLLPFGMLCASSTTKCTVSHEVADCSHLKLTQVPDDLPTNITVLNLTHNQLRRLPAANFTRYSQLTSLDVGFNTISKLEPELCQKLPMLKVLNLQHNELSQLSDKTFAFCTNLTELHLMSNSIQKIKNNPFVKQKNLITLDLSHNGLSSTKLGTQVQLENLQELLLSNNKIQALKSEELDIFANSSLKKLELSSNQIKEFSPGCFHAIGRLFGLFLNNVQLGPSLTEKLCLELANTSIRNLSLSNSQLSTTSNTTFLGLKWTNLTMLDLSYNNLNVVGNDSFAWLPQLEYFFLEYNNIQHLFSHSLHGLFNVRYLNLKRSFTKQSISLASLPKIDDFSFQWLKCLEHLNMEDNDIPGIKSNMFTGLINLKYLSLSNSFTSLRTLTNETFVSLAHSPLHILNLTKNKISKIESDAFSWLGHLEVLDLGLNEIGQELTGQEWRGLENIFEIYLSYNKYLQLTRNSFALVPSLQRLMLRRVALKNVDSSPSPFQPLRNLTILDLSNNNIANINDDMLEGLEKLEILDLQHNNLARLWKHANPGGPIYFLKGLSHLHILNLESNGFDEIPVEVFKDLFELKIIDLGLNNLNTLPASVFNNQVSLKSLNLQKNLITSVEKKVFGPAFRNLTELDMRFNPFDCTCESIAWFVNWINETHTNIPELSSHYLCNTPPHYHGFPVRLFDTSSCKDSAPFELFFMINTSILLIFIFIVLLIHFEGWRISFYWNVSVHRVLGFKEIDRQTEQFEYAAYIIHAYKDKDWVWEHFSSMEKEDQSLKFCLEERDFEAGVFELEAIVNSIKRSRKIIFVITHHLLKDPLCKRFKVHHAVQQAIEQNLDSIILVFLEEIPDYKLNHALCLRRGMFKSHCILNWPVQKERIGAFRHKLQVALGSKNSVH
Test [11] concerns the target T2, Toll-like receptor 7 (Homo sapiens). Put plainly: Agonist activity at TLR7 in human PBMC assessed as induction of plasmacytoid dendritic cell maturation by measuring CD86 level at 0.1 uM after 6 hrs by flow cytometry. Summed up:
as §1

Test [12] has the same target. Put plainly: Agonist activity at TLR7 in human PBMC assessed as induction of plasmacytoid dendritic cell maturation by measuring HLA-DR level at 0.1 uM after 6 hrs by flow cytometry. Put shortly:
as §1

Test [13] shares this target. Put plainly: Agonist activity at TLR7 in human PBMC assessed as induction of plasmacytoid dendritic cell maturation by measuring MHC-1 level at 0.1 uM after 6 hrs by flow cytometry. Put shortly: as §1
Test [14] shares this target. Put plainly: Agonist activity at TLR7 in human PBMC assessed as induction of plasmacytoid dendritic cell maturation by measuring CD80 level at 0.1 uM after 6 hrs by flow cytometry. Put shortly:
as §1

The target in test [15] is T5, Toll-like receptor 9 (Homo sapiens) (UniProt Q9NR96).
T5 sequence (whole entry): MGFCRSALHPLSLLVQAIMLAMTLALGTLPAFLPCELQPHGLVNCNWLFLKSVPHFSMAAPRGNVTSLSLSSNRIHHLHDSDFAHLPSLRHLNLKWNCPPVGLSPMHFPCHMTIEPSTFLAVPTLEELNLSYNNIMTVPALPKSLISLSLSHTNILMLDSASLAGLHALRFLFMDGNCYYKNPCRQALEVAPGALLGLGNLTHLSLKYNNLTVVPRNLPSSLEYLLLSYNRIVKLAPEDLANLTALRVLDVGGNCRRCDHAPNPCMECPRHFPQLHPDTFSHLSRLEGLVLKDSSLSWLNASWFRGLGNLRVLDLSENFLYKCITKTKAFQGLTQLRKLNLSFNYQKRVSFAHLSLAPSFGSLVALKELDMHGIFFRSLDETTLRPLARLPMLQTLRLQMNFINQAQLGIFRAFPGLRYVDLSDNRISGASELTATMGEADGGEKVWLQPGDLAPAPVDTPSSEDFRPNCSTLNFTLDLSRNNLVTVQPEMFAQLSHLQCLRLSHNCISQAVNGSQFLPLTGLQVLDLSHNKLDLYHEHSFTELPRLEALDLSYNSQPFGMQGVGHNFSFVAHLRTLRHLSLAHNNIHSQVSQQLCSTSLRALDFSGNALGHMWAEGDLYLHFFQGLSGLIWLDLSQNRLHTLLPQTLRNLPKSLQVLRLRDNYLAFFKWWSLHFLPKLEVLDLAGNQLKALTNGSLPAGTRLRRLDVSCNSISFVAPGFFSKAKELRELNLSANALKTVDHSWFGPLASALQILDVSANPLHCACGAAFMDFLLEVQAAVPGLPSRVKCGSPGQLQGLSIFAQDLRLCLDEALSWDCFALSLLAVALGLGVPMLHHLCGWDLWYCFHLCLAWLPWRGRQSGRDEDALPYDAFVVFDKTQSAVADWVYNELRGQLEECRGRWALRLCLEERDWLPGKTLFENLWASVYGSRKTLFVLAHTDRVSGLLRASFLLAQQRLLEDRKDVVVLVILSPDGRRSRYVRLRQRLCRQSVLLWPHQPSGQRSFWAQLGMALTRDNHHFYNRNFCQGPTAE
Nature of the test: Agonist activity at human TLR9 expressed in HEK293 cells by SEAP reporter gene assay.

pEC50: −log10 of the molar value. Activity calls are given as the source filed them. The rule behind the calls is not given here.

Regarding `CCOCc1nc2c(N)nc3ccccc3c2n1CC(C)(C)O`, the fold change (FC) in test [1] is 1.4; in test [2], 1.9. Further, the Activity in [3] worked out at 1410 pg/mL. Also, the MEC amounted to 2 µM in test [4] and 0.08 µM in test [5]. Moreover, in test [5], the ECmax amounted to 10 µM.
In the case of `CCC[C@H](C)Oc1nc(N)c2[nH]c(=O)n(CC3CCN(CCO)CC3)c2n1`, the results for the negative-log EC50 (pEC50) at Toll-like receptor 8 and at Toll-like receptor 7 were 5.67 and 5.39, respectively. The outcome in test [6] and in test [8] was inactive. In addition, the Activity in [3] is 4750 pg/mL; in [9], 10300 pg/mL. The fold change (FC) in test [7] came out at 1.5. In addition, the MEC was 2 µM in test [4] and 0.016 µM in test [5]. For the same compound, the ECmax in test [5] amounted to 0.08 µM.
In the case of `COCCOc1nc(N)c2[nH]c(=O)n(CC3CCNCC3)c2n1`, the pEC50 (as a rule, the EC50 on a negative log10 scale, so that one unit is a factor of ten) at Toll-like receptor 7 is < 3.30. The Activity in [3] came out at 2240 pg/mL. Besides, the result in [10], in test [11], in test [12], in [13], in test [14] and in [15] was inactive.
